Calls of active or inactive are those of the source. The calls are words filed in the database; no cut-off is given here.
How the values were obtained:
D(1B) dopamine receptor [1] = molecular target: T1, D(1B) dopamine receptor (Homo sapiens, UniProt P21918); assay: Antagonist activity at human Dopamine D5 receptor in HEK293 cells assessed as change in SKF 38393-induced intracellular calcium response; assay type: functional, cell-based
Method in brief: (§1)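 Intact HEK293 cells stably expressing the receptor, loaded with Oregon Green 488 BAPTA-1/AM plus Pluronic F-127 for 45 min at 37 °C, then suspended in Krebs-Hepes buffer pH 7.4. Fluorescence ex 485/em 520 nm read over 30 s. IC50 by four-parameter fit; Ki via modified Cheng-Prusoff.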

[2] = Displacement of [3H]spiperone from human Dopamine D4.4 receptor expressed in CHO cells; assay type: cell-based
Method in brief: (§2)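 [3H]Spiperone competition on whole-cell suspensions (D2L in HEK293, D4.4 in CHO) in Tris-HCl 50 mM/MgCl2 5 mM pH 7.4, 1.5 h at 27 °C. Non-specific binding defined with 10 µM haloperidol. Filtration over PEI-treated filtermat, scintillation counting. At least two independent triplicate experiments; nonlinear fit IC50 converted to Ki by Cheng-Prusoff.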

D(3) dopamine receptor = D(3) dopamine receptor (Homo sapiens, UniProt P35462); assay: Displacement of [3H]spiperone from human Dopamine D3 receptor expressed in CHO cells; assay type: cell-based
D(2) dopamine receptor [3] = molecular target: T2, D(2) dopamine receptor (Homo sapiens, UniProt P14416); assay: Displacement of [3H]Spiperone from human Dopamine receptor D2 isoform long expressed in HEK293 cells; assay type: cell-based; method in brief: as §2
D(1B) dopamine receptor [4] = molecular target: T1, D(1B) dopamine receptor; assay: Displacement of [3H]SCH 23390 from human Dopamine D5 receptor expressed in HEK293
Method in brief: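 Whole HEK293 cell suspension in 5 mM MgCl2/50 mM Tris-HCl pH 7.4, incubated with [3H]SCH 23390 for 1.5 h at 27 °C. Fluphenazine 100 µM defined non-specific binding. Separation by filtration over polyethyleneimine-treated filters, then scintillation counting. At least two independent experiments, each in triplicate; Ki from IC50 by Cheng-Prusoff.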

D(2) dopamine receptor [5] = molecular target: T2, D(2) dopamine receptor; assay: Antagonist activity at human Dopamine receptor D2 isoform long expressed in HEK293 cells assessed as change in quinpirole-induced intracellular calcium response; assay type: functional, cell-based; method in brief: as §1
D(2) dopamine receptor [6] = molecular target: T2, D(2) dopamine receptor; assay: Displacement of [3H]spiperone from human Dopamine receptor D2 isoform long expressed in HEK293 cells at 10 uM; assay type: cell-based
Method in brief: (§3)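 Whole HEK293 cells expressing hD5 or hD2L were suspended in 50 mM Tris-HCl, 5 mM MgCl2, pH 7.4, with [3H]SCH 23390 (D5) or [3H]spiperone (D2) and run in triplicate for 1.5 h at 27 °C. Samples were filtered on PEI-treated filtermats and counted by scintillation. Non-specific binding was set with fluphenazine 100 µM (D5) or haloperidol 10 µM (D2). The value is % change in bound radioactivity.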

D(2) dopamine receptor [7] = molecular target: T2, D(2) dopamine receptor; assay: Antagonist activity at human Dopamine receptor D2 isoform long expressed in HEK293 cells assessed as change in quinpirole-induced intracellular calcium response at 10 uM; assay type: functional, cell-based; parameters: scale not given: the % may be the effect or the level left
Method in brief: (§4)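 HEK293 cells stably expressing hD2L or hD5 were loaded with Oregon Green 488 BAPTA-1/AM for 45 min at 37 °C and resuspended in Krebs-Hepes buffer at pH 7.4. Cells were preincubated with compound for 30 min at 37 °C, then given standard agonist at 1 µM final (quinpirole for D2, SKF 38393 for D5). Fluorescence (ex 485, em 520 nm) was read for 30 s; the value is % change of the agonist-induced signal.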

D(1B) dopamine receptor [8] = molecular target: T1, D(1B) dopamine receptor; assay: Antagonist activity at human Dopamine D5 receptor in HEK293 cells assessed as change in SKF 38393-induced intracellular calcium response at 10 uM; assay type: functional, cell-based; parameters: scale not given: the % may be the effect or the level left; method in brief: as §4
[9] = Displacement of [3H]spiperone from human Dopamine D4.4 receptor expressed in CHO cells at 10 uM; assay type: cell-based
D(1B) dopamine receptor [10] = molecular target: T1, D(1B) dopamine receptor; assay: Displacement of [3H]SCH 23390 from human Dopamine D5 receptor expressed in HEK293 cells at 10 uM; assay type: cell-based; method in brief: as §3
Homo sapiens [11] = species on record: Homo sapiens; assay: Selectivity for human dopamine D4.4 receptor over human dopamine D5 receptor
Homo sapiens [12] = species on record: Homo sapiens; assay: Selectivity for human dopamine D4.4 receptor over human dopamine receptor D2 isoform long
Homo sapiens [13] = species on record: Homo sapiens; assay: Selectivity for human dopamine D4.4 receptor over human dopamine D3 receptor

T1 sequence (P21918 whole entry): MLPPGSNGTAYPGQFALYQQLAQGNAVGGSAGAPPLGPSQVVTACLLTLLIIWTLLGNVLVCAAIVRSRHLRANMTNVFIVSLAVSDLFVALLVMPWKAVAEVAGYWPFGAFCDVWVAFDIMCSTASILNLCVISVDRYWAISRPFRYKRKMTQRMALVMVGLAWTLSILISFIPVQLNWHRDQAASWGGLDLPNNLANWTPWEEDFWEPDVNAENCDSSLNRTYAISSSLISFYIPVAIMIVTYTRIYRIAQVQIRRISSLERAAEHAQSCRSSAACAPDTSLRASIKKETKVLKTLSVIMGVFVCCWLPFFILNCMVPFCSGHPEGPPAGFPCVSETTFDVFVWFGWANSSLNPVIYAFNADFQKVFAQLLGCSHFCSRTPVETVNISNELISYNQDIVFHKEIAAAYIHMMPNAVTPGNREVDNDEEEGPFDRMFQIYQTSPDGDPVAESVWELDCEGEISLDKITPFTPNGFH
Sequence of D(3) dopamine receptor (P35462 whole entry, canonical isoform): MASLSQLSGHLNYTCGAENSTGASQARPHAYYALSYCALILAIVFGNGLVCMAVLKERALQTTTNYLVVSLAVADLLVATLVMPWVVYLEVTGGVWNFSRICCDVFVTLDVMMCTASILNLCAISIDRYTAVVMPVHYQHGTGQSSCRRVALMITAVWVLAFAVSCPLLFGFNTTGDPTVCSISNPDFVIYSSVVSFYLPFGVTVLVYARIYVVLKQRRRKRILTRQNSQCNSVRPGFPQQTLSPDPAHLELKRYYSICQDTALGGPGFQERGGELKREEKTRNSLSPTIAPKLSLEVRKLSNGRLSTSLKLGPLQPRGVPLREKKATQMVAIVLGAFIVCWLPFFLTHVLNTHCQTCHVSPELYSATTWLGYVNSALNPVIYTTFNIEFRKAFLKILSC
T2 sequence (P14416 whole entry, canonical isoform): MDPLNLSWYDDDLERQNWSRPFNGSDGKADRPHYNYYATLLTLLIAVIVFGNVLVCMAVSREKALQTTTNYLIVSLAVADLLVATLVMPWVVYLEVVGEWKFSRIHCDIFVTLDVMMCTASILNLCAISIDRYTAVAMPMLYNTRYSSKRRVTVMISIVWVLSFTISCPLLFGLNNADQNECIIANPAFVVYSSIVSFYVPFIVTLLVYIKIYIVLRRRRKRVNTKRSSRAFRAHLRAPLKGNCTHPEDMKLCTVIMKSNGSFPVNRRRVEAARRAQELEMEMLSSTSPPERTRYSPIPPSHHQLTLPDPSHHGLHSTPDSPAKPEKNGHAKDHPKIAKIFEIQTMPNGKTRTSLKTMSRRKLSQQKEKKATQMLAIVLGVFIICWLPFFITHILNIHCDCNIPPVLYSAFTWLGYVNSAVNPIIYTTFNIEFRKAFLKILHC

Row | Structure (SMILES) | Activity (D(1B) dopamine receptor [1]) | Ki [2] [nM] | Ki (D(3) dopamine receptor) [nM] | Ki (D(2) dopamine receptor [3]) [nM] | Ki (D(1B) dopamine receptor [4]) [nM] | Ki (D(2) dopamine receptor [5]) [nM] | Activity (D(2) dopamine receptor [6]) [%] | Activity (D(2) dopamine receptor [7]) [%] | Activity (D(1B) dopamine receptor [8]) [%] | Activity [9] [%] | Activity (D(1B) dopamine receptor [10]) [%] | Ki (D(1B) dopamine receptor [1]) | Selectivity ratio (Homo sapiens [11]) | Selectivity ratio (Homo sapiens [12]) | Selectivity ratio (Homo sapiens [13])
1 | O=C1c2ccccc2CN1CCCCN1CCN(c2ccc(Cl)cc2)CC1 | inactive | 142 | 660 | 760 | 33.6 | > 10000 | 105 | -7 | 21 | 91 | 100 | – | – | – | –
2 | O=C1c2ccccc2CN1CCCCN1CCN(c2cccc(C(F)(F)F)c2)CC1 | inactive | 368 | 14 | 387 | 80.8 | 26 | 106 | -53 | 41 | 95 | 99 | – | – | – | –
3 | O=c1c2ccccc2ncn1CCCCN1CCN(c2cccc(C(F)(F)F)c2)CC1 | inactive | 185 | 102 | 73 | 1700 | > 10000 | 107 | -38 | 9 | 98 | 76 | – | – | – | –
4 | O=C1c2ccccc2S(=O)(=O)N1CCCCN1CCN(c2ccc(Cl)cc2)CC1 | inactive | 36 | 287 | 177 | 230 | > 10000 | 99 | -24 | 4 | 101 | 87 | – | – | – | –
5 | O=c1c2ccccc2ncn1CCCCN1CCN(c2ccc(Cl)cc2)CC1 | – | 158 | 1780 | 140 | 507 | > 10000 | 100 | -44 | 5 | 102 | 76 | Not Active | – | – | –
6 | O=C1Cc2ccccc2N1CCCCN1CCN(c2cccc(C(F)(F)F)c2)CC1 | inactive | 28 | 247 | 323 | 190 | 416 | 105 | -55 | 26 | 96 | 93 | – | – | – | –
7 | COc1ccccc1N1CCN(CCCCn2cnc3ccccc3c2=O)CC1 | – | – | – | 184 | – | 1.2 | 105 | -58 | – | – | – | – | – | – | –
8 | O=C1Cc2ccccc2N1CCCCN1CCN(c2ccc(Cl)cc2)CC1 | inactive | 0.04 | 1200 | 1750 | 202 | 375 | 106 | -28 | 8 | 101 | 93 | – | > 5000 | > 43000 | > 30000
9 | O=C1c2ccccc2S(=O)(=O)N1CCCCN1CCN(c2cccc(C(F)(F)F)c2)CC1 | inactive | > 10000 | 107 | 113 | 1760 | > 10000 | 100 | -44 | 8 | 54 | 89 | – | – | – | –

Source: ChEMBL document CHEMBL1149628, “Synthesis of novel lactam derivatives and their evaluation as ligands for the dopamine receptors, leading to a D(4)-selective ligand” (Bioorg Med Chem, 2007)
